This is an account of results in ChEMBL document CHEMBL1806454, “8-Aryl- and alkyloxycaffeine analogues as inhibitors of monoamine oxidase” (Eur J Med Chem, 2011).

Data set [1] has as its target T1, Amine oxidase [flavin-containing] A (Homo sapiens, UniProt P21397).
T1 sequence (P21397 whole entry): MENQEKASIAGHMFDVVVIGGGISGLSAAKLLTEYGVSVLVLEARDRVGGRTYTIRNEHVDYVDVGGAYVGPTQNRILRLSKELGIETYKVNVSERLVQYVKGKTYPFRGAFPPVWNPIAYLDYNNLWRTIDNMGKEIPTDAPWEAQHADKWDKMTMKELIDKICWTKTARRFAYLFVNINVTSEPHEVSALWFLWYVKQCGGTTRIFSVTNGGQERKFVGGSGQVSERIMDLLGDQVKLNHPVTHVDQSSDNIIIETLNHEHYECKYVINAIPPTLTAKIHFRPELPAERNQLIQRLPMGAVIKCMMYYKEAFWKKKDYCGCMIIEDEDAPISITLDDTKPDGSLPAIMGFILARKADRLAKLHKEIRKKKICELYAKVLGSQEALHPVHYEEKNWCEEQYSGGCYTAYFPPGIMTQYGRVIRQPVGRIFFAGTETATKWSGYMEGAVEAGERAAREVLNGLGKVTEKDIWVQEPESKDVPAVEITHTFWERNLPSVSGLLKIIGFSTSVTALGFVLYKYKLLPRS
The experiment in a line: Inhibition of recombinant human MAOA expressed in baculovirus infected insect cell microsomes using kynuramine as substrate assessed as formation of 4-hydroxyquinoline after 20 mins by fluorescence spectrophotometry. Also noted: species or system Microsome.

Data set [2] deals with T2, Amine oxidase [flavin-containing] B (Homo sapiens, UniProt P27338).
T2 sequence (P27338 whole entry): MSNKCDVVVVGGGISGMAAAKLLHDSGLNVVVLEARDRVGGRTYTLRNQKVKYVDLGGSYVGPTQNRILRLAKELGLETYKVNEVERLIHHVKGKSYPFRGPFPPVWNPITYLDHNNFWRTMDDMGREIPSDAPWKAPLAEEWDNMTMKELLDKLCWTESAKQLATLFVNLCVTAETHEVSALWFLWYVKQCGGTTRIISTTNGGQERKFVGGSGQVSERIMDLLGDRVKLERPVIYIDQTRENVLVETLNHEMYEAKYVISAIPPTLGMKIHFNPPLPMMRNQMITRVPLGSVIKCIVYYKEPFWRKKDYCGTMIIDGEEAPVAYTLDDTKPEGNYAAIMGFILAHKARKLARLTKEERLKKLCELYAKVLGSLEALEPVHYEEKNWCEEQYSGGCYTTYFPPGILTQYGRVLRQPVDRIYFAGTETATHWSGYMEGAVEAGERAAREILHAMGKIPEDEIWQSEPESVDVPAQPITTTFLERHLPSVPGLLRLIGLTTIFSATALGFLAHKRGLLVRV
The experiment in a line: Inhibition of recombinant human MAOB expressed in baculovirus infected insect cell microsomes using kynuramine as substrate assessed as formation of 4-hydroxyquinoline after 20 mins by fluorescence spectrophotometry. Set-up: species or system Microsome.

The species entered for the next data set is Homo sapiens. The experiment in a line: Selectivity index, ratio of Ki for recombinant human MAOB to Ki for recombinant human MAOA. In a few lines: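 Recombinant human MAO-A and MAO-B in insect-cell microsomes (0.0075 mg/mL), kynuramine 45 µM (A) or 30 µM (B), inhibitor 0–100 µM, 9 concentrations, DMSO 4% final, K-phosphate 100 mM pH 7.4 isotonic with KCl, 37 °C 20 min. NaOH stop, 4-hydroxyquinoline fluorescence (ex 310/em 400 nm). Duplicate IC50 fits converted to Ki; SI = Ki(MAO-B)/Ki(MAO-A).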

Data set [3] has as its target T1, Amine oxidase [flavin-containing] A. As to the kind of experiment: Competitive inhibition of human recombinant MAOA expressed in baculovirus infected insect cell microsomes using kynuramine as substrate assessed as 4-hydroxyquinoline formation per min per mg protein by Lineweaver-Burk plot analysis. Set-up: species or system Microsome.
For data set [4], the target named is T2, Amine oxidase [flavin-containing] B. As to the kind of experiment: Competitive inhibition of human recombinant MAOB expressed in baculovirus infected insect cell microsomes using kynuramine as substrate assessed as 4-hydroxyquinoline formation per min per mg protein by Lineweaver-Burk plot analysis. Also noted: species or system Microsome.
For data set [5] the target is unchanged. As to the kind of experiment: Ratio of 8-benzyloxycaffeine IC50 to compound IC50 for recombinant human MAOB expressed in baculovirus infected insect cell microsomes. Set-up: species or system Microsome.

For orientation: IC50 means the concentration needed to halve the response being measured. By Ki is commonly meant the equilibrium dissociation constant of an inhibitor or competing ligand from its target. On to `CC(C)CCCCOc1nc2c(c(=O)n(C)c(=O)n2C)n1C`, for which, in data set [1], the IC50 turned out to be 15.2 µM and the Ki was found to be 5.31 µM. In data set [2], the IC50 was determined as 0.381 µM and the Ki came out at 0.28 µM. In addition, the Ratio Ki in the data set filed under Homo sapiens was 0.053.
Consider `Cn1c(=O)c2c(nc(OCCc3ccccc3)n2C)n(C)c1=O`, for which, in data set [1], the IC50 stood at 15.9 µM and the Ki amounted to 5.57 µM. In data set [2], the IC50 was found to be 2.94 µM and the Ki is 2.16 µM. The Ratio Ki in the data set listed under Homo sapiens turned out to be 0.39.
In the same order, the values of `Cn1c(=O)c2c(nc(OCC3CC=CCC3)n2C)n(C)c1=O` (stereo not given) are 13.8 µM, 4.81 µM, 2.99 µM, 2.19 µM and 0.45.
The corresponding values for `Cn1c(=O)c2c(nc(OCCOc3ccccc3)n2C)n(C)c1=O` are 20.4 µM, 77.1 µM, 0.383 µM, 0.28 µM and 0.0036.
With `Cn1c(=O)c2c(nc(OCCOc3ccc(Cl)cc3)n2C)n(C)c1=O`, the Ki in data set [1] was 0.64 µM.
For `Cn1c(=O)c2c(nc(OCCOc3ccc(Br)cc3)n2C)n(C)c1=O`, the IC50 in data set [1] was 1.65 µM; in data set [2], 0.166 µM. The inhibition constant Ki in data set [1] came to 0.58 µM; in data set [2] it was 0.12 µM; in data set [3], 1.18 µM; in data set [4], 0.088 µM. The Ratio Ki in the data set filed under Homo sapiens was 0.207.
Regarding `CC(C)CCOc1nc2c(c(=O)n(C)c(=O)n2C)n1C`, the IC50 in data set [1] came out at 27.3 µM; in data set [2], 14.1 µM. The values for the Ki in data set [1] and in data set [2] were 9.57 µM and 10.3 µM, respectively. Moreover, in the data set listed under Homo sapiens, the Ratio Ki amounted to 1.08.
The corresponding values for `Cn1c(=O)c2c(nc(OCC3CCCCC3)n2C)n(C)c1=O` are 18.4 µM, 1.36 µM, 6.45 µM, 1 µM and 0.16.
For the compound `Cn1c(=O)c2c(nc(OCc3ccc(Br)cc3)n2C)n(C)c1=O`, the IC50 came out at 1.3 µM in data set [1] and 0.062 µM in data set [2]. Besides, the Ki in data set [1] worked out at 0.46 µM; in data set [2], 0.045 µM. Further, the Ratio Ki in the data set listed under Homo sapiens was found to be 0.099. Also, the “Ratio IC50” value in data set [5] was found to be 27.
Take `Cn1c(=O)c2c(nc(OCC3CCCC3)n2C)n(C)c1=O`: in data set [1], the IC50 was found to be 22.8 µM and the Ki came to 7.98 µM. Also, in data set [2], the IC50 came to 15.9 µM and the Ki is 11.6 µM. In addition, the Ratio Ki in the data set filed under Homo sapiens was 1.46.
Regarding `Cn1c(=O)c2c(nc(OCc3ccc(Cl)cc3)n2C)n(C)c1=O`, in data set [1], the IC50 turned out to be 1.34 µM and the Ki was 0.47 µM. Also, in data set [2], the IC50 amounted to 0.065 µM and the Ki was 0.048 µM. Further, the Ratio Ki in the data set listed under Homo sapiens worked out at 0.1. In addition, the “Ratio IC50” value in data set [5] is on record as 27.
For the compound `Cn1c(=O)c2c(nc(OCCOCc3ccccc3)n2C)n(C)c1=O`, the IC50 in data set [1] came out at 168 µM; in data set [2] it was 3.77 µM. Further, the inhibition constant (Ki) in data set [1] worked out at 58.7 µM; in data set [2], 2.76 µM. In the data set filed under Homo sapiens, the Ratio Ki is 0.047.
In the same order, the values of `Cn1c(=O)c2c(nc(Oc3ccccc3)n2C)n(C)c1=O` are 75.2 µM, 10.7 µM, 26.3 µM, 7.84 µM and 0.3.
The corresponding values for `Cn1c(=O)c2c(nc(OCCCc3ccccc3)n2C)n(C)c1=O` are 69.3 µM, 0.615 µM, 24.3 µM, 0.45 µM and 0.019.
